The chains are these.
B1: Osa-1-4 twister ribozyme (parent)
chain: CCGCCUAACACUGCCAAUGCCGGUCCCAAGCCCGGAUAAAAGUGGAGGGGGCGG

Variants of B1 are the subject of the data set. Briefly: self-cleavage, relative activity (ratio to wild type); higher = more cleavage; co-transcriptional. The gist of the method: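 Relative activity is the fraction cleaved divided by that of the wild-type ribozyme. The library came from a DNA template for a 54-nucleotide Oryza sativa twister ribozyme, doped at the 48 positions downstream of the cleavage site with 97 % wild-type base and 1 % of each other base. After 2 h of in vitro transcription at 37 °C with co-transcriptional self-cleavage, the RNA was reverse-transcribed with a template-switching oligonucleotide, amplified by PCR and deep-sequenced, and reads with or without upstream sequence gave the cleavage status.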
Turning to G48A G49U, the self-cleavage worked out at 0.04.

Consider G48A G49A, for which the self-cleavage stood at 0.05.

G48A G49C: the self-cleavage worked out at 0.03.

For the variant G48U, the self-cleavage stood at 0.1.

With G48A, the self-cleavage turned out to be 0.14.

As to G48C, the self-cleavage was 0.12.

In the case of G48A G51U, the self-cleavage came out at 0.05.

On to G48A G51C, for which the self-cleavage came to 0.04.

For the variant G48A G51A, the self-cleavage is 0.1.

With A46U G48A, the self-cleavage was found to be 0.03.

With A46U G48U, the self-cleavage was determined as 0.03.

In the case of A46U G48C, the self-cleavage stood at 0.04.

On to G48C U24A, for which the self-cleavage stood at 0.04.

In the case of G48C U24G, the self-cleavage is 0.01.

Take G48C U24C: the self-cleavage amounted to 0.04.

Take G47A G49C: the self-cleavage was 0.04.

As for G47A G49A, the self-cleavage was 0.05.

With G47A G49U, the self-cleavage came out at 0.04.

With G47C U43G, the self-cleavage came out at 0.07.

Take G47C U43C: the self-cleavage was found to be 0.08.

For G47C U43A, the self-cleavage came to 0.1.

Turning to A46U G49U, the self-cleavage is 0.05.

With A46U G49C, the self-cleavage came to 0.04.

For A46U G49A, the self-cleavage came out at 0.04.

Turning to A46U G53C, the self-cleavage was 0.05.

Take A46U G53A: the self-cleavage came to 0.1.

For A46U G53U, the self-cleavage came to 0.09.

On to A46U C26A, for which the self-cleavage was found to be 0.02.

Regarding A46U C26G, the self-cleavage stood at 0.03.

With A46U C26U, the self-cleavage turned out to be 0.06.

Take G49A U24A: the self-cleavage came to 0.05.

In the case of G49A U24G, the self-cleavage was determined as 0.01.

Take G49A U24C: the self-cleavage came out at 0.05.

A46U G42A: the self-cleavage was found to be 0.08.

Turning to A46U G42C, the self-cleavage worked out at 0.06.

As to A46U G42U, the self-cleavage is 0.03.

Turning to G47U U43C, the self-cleavage is 0.08.

On to G47U U43A, for which the self-cleavage stood at 0.1.

Turning to G47U U43G, the self-cleavage worked out at 0.07.

For the variant G49A G53A, the self-cleavage worked out at 0.11.

In the case of G49A G53U, the self-cleavage was found to be 0.09.

With G49A G53C, the self-cleavage is 0.05.

For the variant G47C G48A, the self-cleavage turned out to be 0.04.

In the case of G47C G48U, the self-cleavage was determined as 0.03.

Turning to G47C G48C, the self-cleavage is 0.05.

Turning to G47U G51C, the self-cleavage was 0.05.

On to G47U G51U, for which the self-cleavage was 0.08.

For the variant G47U G51A, the self-cleavage came to 0.09.

With G48U G50U, the self-cleavage is 0.07.

For the variant G48U G50A, the self-cleavage came to 0.21.

Consider G48U G50C, for which the self-cleavage amounted to 0.07.

With G49A G54C, the self-cleavage was 0.11.

With G49A G54U, the self-cleavage turned out to be 0.39.

For G49A G54A, the self-cleavage was 0.15.

As to G49C U18A, the self-cleavage came to 0.05.

As for G49C U18C, the self-cleavage turned out to be 0.05.

Regarding G49C U18G, the self-cleavage was found to be 0.09.

With G49C G51U, the self-cleavage was found to be 0.08.

For the variant G49C G51A, the self-cleavage amounted to 0.12.

With G49C G51C, the self-cleavage turned out to be 0.04.

For the variant G47C G51A, the self-cleavage worked out at 0.09.

In the case of G47C G51C, the self-cleavage came to 0.05.

Turning to G47C G51U, the self-cleavage is 0.05.

Consider G47U U18C, for which the self-cleavage turned out to be 0.24.

Regarding G47U U18A, the self-cleavage was 0.28.

As to G47U U18G, the self-cleavage was found to be 0.57.

Regarding G47C U18C, the self-cleavage was 0.1.

On to G47C U18A, for which the self-cleavage was 0.12.

G47C U18G: the self-cleavage came out at 0.24.

Consider G47C U24A, for which the self-cleavage came to 0.03.

Regarding G47C U24C, the self-cleavage amounted to 0.04.

In the case of G47C U24G, the self-cleavage was 0.01.

As to G47U, the self-cleavage stood at 0.42.

For G47A, the self-cleavage was 0.51.

On to G47C, for which the self-cleavage was found to be 0.17.

G47U U37A: the self-cleavage stood at 0.23.

Consider G47U U37G, for which the self-cleavage came out at 0.51.

On to G47U U37C, for which the self-cleavage stood at 0.37.

Regarding A46U U24G, the self-cleavage is 0.01.

Turning to A46U U24C, the self-cleavage was 0.05.

On to A46U U24A, for which the self-cleavage is 0.04.

In the case of G47U U24A, the self-cleavage was 0.05.

As for G47U U24G, the self-cleavage is 0.02.

With G47U U24C, the self-cleavage was determined as 0.03.

As to G48U G51A, the self-cleavage was 0.11.

Consider G48U G51U, for which the self-cleavage stood at 0.07.

With G48U G51C, the self-cleavage came to 0.04.

For the variant G48C U18G, the self-cleavage amounted to 0.1.

In the case of G48C U18A, the self-cleavage turned out to be 0.09.

For G48C U18C, the self-cleavage worked out at 0.1.

Turning to G49A G50U, the self-cleavage was found to be 0.23.

Consider G49A G50A, for which the self-cleavage turned out to be 0.27.

With G49A G50C, the self-cleavage came to 0.22.

With G48U U37A, the self-cleavage was determined as 0.05.

G48U U37G: the self-cleavage stood at 0.11.

On to G48U U37C, for which the self-cleavage came to 0.09.

Take G47A G51U: the self-cleavage came out at 0.09.

For G47A G51A, the self-cleavage was determined as 0.12.

In the case of G47A G51C, the self-cleavage was found to be 0.05.

As for A46U G19C, the self-cleavage stood at 0.03.

For A46U G19U, the self-cleavage came to 0.04.

For A46U G19A, the self-cleavage turned out to be 0.06.

For the variant G48A G53A, the self-cleavage was 0.11.

For the variant G48A G53U, the self-cleavage was 0.09.

For G48A G53C, the self-cleavage is 0.07.

On to G48U U24A, for which the self-cleavage stood at 0.03.

Consider G48U U24G, for which the self-cleavage was found to be 0.01.

As to G48U U24C, the self-cleavage was found to be 0.03.

Turning to G48U U12C, the self-cleavage turned out to be 0.04.

On to G48U U12A, for which the self-cleavage is 0.07.

As for G48U U12G, the self-cleavage is 0.05.

A46U C27U: the self-cleavage stood at 0.06.

In the case of A46U C27G, the self-cleavage stood at 0.03.

Take A46U C27A: the self-cleavage amounted to 0.04.

On to A46U U43G, for which the self-cleavage amounted to 0.07.

For A46U U43C, the self-cleavage was 0.06.

As for A46U U43A, the self-cleavage turned out to be 0.08.

For A46U G34A, the self-cleavage came to 0.06.

As for A46U G34C, the self-cleavage was determined as 0.07.

With A46U G34U, the self-cleavage was found to be 0.06.

Turning to G49C G54U, the self-cleavage was 0.08.

On to G49C G54A, for which the self-cleavage was determined as 0.06.

In the case of G49C G54C, the self-cleavage stood at 0.05.

Consider A46U C31U, for which the self-cleavage is 0.04.

A46U C31G: the self-cleavage is 0.04.

On to A46U C31A, for which the self-cleavage came out at 0.02.

On to G47U U12G, for which the self-cleavage came to 0.05.

With G47U U12A, the self-cleavage was determined as 0.07.

On to G47U U12C, for which the self-cleavage is 0.07.

Consider A46U C52G, for which the self-cleavage came to 0.12.

Turning to A46U C52U, the self-cleavage stood at 0.09.

Turning to A46U C52A, the self-cleavage is 0.1.

For G47A G48C, the self-cleavage amounted to 0.04.

In the case of G47A G48U, the self-cleavage stood at 0.04.

Regarding G47A G48A, the self-cleavage turned out to be 0.08.

Take A46U G54C: the self-cleavage is 0.08.

Regarding A46U G54A, the self-cleavage amounted to 0.08.

With A46U G54U, the self-cleavage was found to be 0.17.

Turning to G47U G49C, the self-cleavage is 0.04.

Take G47U G49U: the self-cleavage amounted to 0.05.

For G47U G49A, the self-cleavage was 0.05.

For the variant A46U G45U, the self-cleavage came out at 0.03.

As to A46U G45A, the self-cleavage came out at 0.08.

Take A46U G45C: the self-cleavage turned out to be 0.04.

Regarding G48C G54C, the self-cleavage worked out at 0.1.

As for G48C G54A, the self-cleavage came to 0.11.

In the case of G48C G54U, the self-cleavage turned out to be 0.2.

For G48A G54C, the self-cleavage worked out at 0.15.

For G48A G54A, the self-cleavage was found to be 0.15.

Take G48A G54U: the self-cleavage came to 0.37.

For A46U C25U, the self-cleavage is 0.06.

For the variant A46U C25G, the self-cleavage was found to be 0.04.

On to A46U C25A, for which the self-cleavage turned out to be 0.03.

For the variant G48C U12C, the self-cleavage was found to be 0.05.

Regarding G48C U12G, the self-cleavage was determined as 0.07.

In the case of G48C U12A, the self-cleavage stood at 0.07.

On to G48C G50A, for which the self-cleavage is 0.3.

Turning to G48C G50U, the self-cleavage was 0.1.

Turning to G48C G50C, the self-cleavage was 0.1.

As for G47C U37G, the self-cleavage amounted to 0.21.

Regarding G47C U37C, the self-cleavage came to 0.15.

With G47C U37A, the self-cleavage is 0.09.

Consider G47U G48C, for which the self-cleavage came to 0.05.

Take G47U G48U: the self-cleavage turned out to be 0.05.

With G47U G48A, the self-cleavage was 0.04.

As for G48U U18G, the self-cleavage stood at 0.13.

As for G48U U18A, the self-cleavage turned out to be 0.07.

These data come from the RNAGym collection of RNA variant scans (doi:10.1002/anie.201605470).
